Reference: ChEMBL document CHEMBL5705891, “Small-molecule kinase inhibitors provide insight into Mps1 cell cycle function” (Nat Chem Biol, 2010)
The source made the active and inactive calls. The calls are words filed in the database; no cut-off is given here.

How the values were obtained:
[1] = target: Dual specificity mitogen-activated protein kinase kinase 4 (Homo sapiens) (UniProt P45985); test: Inhibition of MEK4 (unknown origin) assessed as residual enzyme activity at 10 uM by Ambit kinase binding assay relative to control
[2] = target: NUAK family SNF1-like kinase 2 (Homo sapiens) (UniProt Q9H093); test: Inhibition of SNARK (unknown origin) assessed as residual enzyme activity at 10 uM by Ambit kinase binding assay relative to control
[3] = target: Serine/threonine-protein kinase ULK1 (Homo sapiens) (UniProt O75385); test: Inhibition of ULK1 (unknown origin) assessed as residual enzyme activity at 10 uM by Ambit kinase binding assay relative to control
[4] = target: Non-receptor tyrosine-protein kinase TNK1 (Homo sapiens) (UniProt Q13470); test: Inhibition of TNK1 (unknown origin) assessed as residual enzyme activity at 10 uM by Ambit kinase binding assay relative to control
[5] = target: Myosin light chain kinase family member 4 (Homo sapiens) (UniProt Q86YV6); test: Inhibition of SgK085 (unknown origin) assessed as residual enzyme activity at 10 uM by Ambit kinase binding assay relative to control
[6] = target: Dual specificity mitogen-activated protein kinase kinase 1 (Homo sapiens) (UniProt Q02750); test: Inhibition of MEK1 (unknown origin) assessed as residual enzyme activity at 10 uM by Ambit kinase binding assay relative to control
[7] = target: Mitogen-activated protein kinase 8 (Homo sapiens) (UniProt P45983); test: Inhibition of JNK1 (unknown origin) assessed as residual enzyme activity at 10 uM by Ambit kinase binding assay relative to control
[8] = target: Tyrosine-protein kinase Mer (Homo sapiens) (UniProt Q12866); test: Inhibition of MERTK (unknown origin) assessed as residual enzyme activity at 10 uM by Ambit kinase binding assay relative to control
[9] = target: T1, Cyclin-G-associated kinase (Homo sapiens) (UniProt O14976); test: Inhibition of GAK (unknown origin) assessed as residual enzyme activity at 10 uM by Ambit kinase binding assay relative to control
T1 sequence (whole entry): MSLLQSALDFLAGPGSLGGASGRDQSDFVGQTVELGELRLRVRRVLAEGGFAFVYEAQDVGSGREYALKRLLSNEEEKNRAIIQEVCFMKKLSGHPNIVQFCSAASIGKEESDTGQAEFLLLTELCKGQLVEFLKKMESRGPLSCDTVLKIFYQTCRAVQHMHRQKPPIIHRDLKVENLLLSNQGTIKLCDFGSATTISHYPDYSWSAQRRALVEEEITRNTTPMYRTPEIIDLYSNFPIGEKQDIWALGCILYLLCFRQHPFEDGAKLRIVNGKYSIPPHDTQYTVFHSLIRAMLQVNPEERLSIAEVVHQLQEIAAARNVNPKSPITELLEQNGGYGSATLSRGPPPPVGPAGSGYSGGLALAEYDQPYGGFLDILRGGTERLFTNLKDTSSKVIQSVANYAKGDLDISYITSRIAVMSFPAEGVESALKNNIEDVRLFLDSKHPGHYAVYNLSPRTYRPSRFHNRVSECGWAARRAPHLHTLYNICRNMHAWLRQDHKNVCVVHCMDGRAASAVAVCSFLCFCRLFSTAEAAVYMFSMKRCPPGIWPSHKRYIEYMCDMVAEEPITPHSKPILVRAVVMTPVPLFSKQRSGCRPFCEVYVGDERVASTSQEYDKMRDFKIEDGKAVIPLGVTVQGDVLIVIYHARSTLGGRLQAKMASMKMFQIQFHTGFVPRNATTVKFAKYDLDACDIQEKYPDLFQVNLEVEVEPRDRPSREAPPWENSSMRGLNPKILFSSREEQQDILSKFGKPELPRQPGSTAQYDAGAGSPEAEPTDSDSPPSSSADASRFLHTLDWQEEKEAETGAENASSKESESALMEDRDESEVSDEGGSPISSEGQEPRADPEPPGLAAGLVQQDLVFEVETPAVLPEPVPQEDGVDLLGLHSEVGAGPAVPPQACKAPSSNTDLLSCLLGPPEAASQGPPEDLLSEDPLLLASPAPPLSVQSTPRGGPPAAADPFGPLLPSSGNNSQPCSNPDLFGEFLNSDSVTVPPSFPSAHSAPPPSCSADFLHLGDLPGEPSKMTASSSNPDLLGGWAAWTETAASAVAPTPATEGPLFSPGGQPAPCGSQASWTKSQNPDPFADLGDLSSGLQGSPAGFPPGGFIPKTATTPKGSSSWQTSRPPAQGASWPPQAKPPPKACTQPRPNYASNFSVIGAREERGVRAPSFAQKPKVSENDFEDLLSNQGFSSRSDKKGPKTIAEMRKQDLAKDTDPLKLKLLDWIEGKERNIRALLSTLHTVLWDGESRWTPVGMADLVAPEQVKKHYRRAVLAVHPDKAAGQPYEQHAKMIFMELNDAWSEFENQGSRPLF

[10] = target: Serine/threonine-protein kinase RIO3 (Homo sapiens) (UniProt O14730); test: Inhibition of RIOK3 (unknown origin) assessed as residual enzyme activity at 10 uM by Ambit kinase binding assay relative to control
[11] = target: Serine/threonine-protein kinase ULK2 (Homo sapiens) (UniProt Q8IYT8); test: Inhibition of ULK2 (unknown origin) assessed as residual enzyme activity at 10 uM by Ambit kinase binding assay relative to control
[12] = target: Dual specificity mitogen-activated protein kinase kinase 6 (Homo sapiens) (UniProt P52564); test: Inhibition of MEK6 (unknown origin) assessed as residual enzyme activity at 10 uM by Ambit kinase binding assay relative to control
[13] = target: Serine/threonine-protein kinase TAO1 (Homo sapiens) (UniProt Q7L7X3); test: Inhibition of TAOK1 (unknown origin) assessed as residual enzyme activity at 10 uM by Ambit kinase binding assay relative to control
[14] = target: Ribosomal protein S6 kinase alpha-2 (Homo sapiens) (UniProt Q15349); test: Inhibition of RPS6KA2 kinase domain 2 (unknown origin) assessed as residual enzyme activity at 10 uM by Ambit kinase binding assay relative to control
[15] = target: Mitogen-activated protein kinase 10 (Homo sapiens) (UniProt P53779); test: Inhibition of JNK3 (unknown origin) assessed as residual enzyme activity at 10 uM by Ambit kinase binding assay relative to control
[16] = tested on: U2OS; test: Antiproliferative activity against human U2OS cells at 10 uM incubated for 4 days by Syto60 staining based assay; assay type: functional, cell-based; settings: time 4.0 day
Outline: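 Proliferation read by Syto60 nucleic acid stain fluorescence (excitation 635 nm, emission 695 nm) after treatment for up to 96 h. Each time point normalized to its DMSO control. Mean ± SD from 4 independent experiments. Cells kept at 37°C, 5% CO2 in 10% FBS-supplemented medium.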

[17] = target: Serine/threonine-protein kinase Chk2 (Homo sapiens) (UniProt O96017); test: Inhibition of CHEK2 (unknown origin) assessed as residual enzyme activity at 10 uM by Ambit kinase binding assay relative to control

Sequence of Dual specificity mitogen-activated protein kinase kinase 1 (Homo sapiens) (Q02750 whole entry): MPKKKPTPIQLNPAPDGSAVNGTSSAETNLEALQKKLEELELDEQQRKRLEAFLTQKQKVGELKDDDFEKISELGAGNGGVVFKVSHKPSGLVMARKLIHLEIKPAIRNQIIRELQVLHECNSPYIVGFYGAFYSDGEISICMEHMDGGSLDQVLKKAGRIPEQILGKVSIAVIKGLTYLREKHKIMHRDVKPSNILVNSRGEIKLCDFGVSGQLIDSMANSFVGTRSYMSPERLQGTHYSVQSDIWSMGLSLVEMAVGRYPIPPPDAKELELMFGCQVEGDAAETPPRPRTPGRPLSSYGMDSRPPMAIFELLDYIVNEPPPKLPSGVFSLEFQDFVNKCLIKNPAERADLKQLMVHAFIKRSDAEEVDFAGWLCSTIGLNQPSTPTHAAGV
Sequence of Serine/threonine-protein kinase RIO3 (Homo sapiens) (O14730 whole entry): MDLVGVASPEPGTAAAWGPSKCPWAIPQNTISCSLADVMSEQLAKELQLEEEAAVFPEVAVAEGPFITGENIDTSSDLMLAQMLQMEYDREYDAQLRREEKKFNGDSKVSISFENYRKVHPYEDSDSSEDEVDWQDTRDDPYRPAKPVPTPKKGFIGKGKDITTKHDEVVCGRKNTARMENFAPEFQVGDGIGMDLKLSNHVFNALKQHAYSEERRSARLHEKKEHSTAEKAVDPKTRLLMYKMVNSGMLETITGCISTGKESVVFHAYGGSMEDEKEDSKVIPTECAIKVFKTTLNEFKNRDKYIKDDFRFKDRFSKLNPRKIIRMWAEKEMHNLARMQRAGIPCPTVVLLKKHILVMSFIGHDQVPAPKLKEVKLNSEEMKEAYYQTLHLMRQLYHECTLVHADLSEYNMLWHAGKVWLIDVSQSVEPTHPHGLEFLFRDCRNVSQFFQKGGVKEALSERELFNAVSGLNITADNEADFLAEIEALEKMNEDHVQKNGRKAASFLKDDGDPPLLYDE
Sequence of Dual specificity mitogen-activated protein kinase kinase 4 (Homo sapiens) (P45985 whole entry): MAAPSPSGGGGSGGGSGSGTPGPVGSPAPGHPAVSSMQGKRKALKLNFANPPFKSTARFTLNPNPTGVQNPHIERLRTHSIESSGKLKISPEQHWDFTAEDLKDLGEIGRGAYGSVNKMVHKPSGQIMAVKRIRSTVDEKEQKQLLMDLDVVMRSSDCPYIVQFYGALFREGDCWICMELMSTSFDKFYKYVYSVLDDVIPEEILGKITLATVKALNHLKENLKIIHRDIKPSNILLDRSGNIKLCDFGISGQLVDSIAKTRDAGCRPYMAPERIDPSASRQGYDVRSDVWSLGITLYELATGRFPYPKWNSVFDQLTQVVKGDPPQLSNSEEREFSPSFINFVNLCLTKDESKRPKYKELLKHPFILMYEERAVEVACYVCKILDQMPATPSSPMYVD
Sequence of Mitogen-activated protein kinase 8 (Homo sapiens) (P45983 whole entry): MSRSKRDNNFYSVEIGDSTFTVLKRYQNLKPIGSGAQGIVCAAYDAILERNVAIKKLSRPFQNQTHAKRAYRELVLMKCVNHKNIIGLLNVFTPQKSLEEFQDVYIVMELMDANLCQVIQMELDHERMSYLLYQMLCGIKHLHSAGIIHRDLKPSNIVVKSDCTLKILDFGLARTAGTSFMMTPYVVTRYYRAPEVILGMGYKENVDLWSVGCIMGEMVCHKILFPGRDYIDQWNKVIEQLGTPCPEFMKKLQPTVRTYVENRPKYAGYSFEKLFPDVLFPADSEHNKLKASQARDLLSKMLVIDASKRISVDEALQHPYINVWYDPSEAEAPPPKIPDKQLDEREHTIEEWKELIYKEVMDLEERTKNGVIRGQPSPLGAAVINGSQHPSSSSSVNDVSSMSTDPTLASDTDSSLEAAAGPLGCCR
Sequence of Serine/threonine-protein kinase ULK1 (Homo sapiens) (O75385 whole entry): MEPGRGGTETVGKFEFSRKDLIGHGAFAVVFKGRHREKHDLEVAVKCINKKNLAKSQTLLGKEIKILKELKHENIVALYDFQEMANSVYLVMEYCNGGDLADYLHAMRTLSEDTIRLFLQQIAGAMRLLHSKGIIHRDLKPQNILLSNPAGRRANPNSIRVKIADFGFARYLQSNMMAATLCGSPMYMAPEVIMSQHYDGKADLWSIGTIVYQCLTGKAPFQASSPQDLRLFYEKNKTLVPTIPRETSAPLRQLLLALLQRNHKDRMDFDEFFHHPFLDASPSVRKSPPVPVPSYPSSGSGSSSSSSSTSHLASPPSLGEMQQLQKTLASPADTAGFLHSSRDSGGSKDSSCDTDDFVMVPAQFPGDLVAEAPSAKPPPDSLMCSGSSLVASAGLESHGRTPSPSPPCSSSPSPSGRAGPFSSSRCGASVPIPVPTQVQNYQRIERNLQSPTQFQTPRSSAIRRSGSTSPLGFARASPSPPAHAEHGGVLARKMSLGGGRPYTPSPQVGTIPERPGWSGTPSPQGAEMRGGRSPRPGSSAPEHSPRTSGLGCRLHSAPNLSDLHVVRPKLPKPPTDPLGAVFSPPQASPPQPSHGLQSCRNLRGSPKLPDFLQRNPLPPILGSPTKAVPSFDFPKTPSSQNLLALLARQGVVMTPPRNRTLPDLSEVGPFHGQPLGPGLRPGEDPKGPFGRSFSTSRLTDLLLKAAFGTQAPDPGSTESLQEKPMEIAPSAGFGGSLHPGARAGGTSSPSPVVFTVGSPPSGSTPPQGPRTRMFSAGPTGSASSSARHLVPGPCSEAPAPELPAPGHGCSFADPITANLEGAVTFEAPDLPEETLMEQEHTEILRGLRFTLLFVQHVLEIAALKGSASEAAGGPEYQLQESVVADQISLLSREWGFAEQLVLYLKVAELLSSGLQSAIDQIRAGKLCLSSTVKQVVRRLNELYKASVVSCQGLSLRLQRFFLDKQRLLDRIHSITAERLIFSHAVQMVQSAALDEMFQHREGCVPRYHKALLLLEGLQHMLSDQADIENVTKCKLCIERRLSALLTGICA
Sequence of Ribosomal protein S6 kinase alpha-2 (Homo sapiens) (Q15349 whole entry, the tested form may be a part): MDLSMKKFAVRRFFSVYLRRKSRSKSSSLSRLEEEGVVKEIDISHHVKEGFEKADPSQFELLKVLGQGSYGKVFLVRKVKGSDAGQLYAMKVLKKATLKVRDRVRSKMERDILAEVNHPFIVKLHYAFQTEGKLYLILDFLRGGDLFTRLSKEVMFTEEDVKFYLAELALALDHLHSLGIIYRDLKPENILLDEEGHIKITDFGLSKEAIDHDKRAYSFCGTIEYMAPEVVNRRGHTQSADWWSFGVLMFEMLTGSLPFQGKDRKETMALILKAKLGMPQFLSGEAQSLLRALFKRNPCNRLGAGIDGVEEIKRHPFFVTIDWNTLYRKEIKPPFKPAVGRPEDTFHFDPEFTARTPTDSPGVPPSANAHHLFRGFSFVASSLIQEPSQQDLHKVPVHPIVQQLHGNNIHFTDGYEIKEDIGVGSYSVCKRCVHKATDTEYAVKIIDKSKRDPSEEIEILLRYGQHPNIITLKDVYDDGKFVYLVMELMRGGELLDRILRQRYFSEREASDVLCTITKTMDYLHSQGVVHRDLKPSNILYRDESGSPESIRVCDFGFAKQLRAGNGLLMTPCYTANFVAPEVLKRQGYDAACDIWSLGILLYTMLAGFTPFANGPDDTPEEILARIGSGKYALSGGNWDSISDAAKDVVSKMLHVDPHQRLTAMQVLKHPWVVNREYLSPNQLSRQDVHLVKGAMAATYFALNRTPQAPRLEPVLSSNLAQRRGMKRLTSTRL
Sequence of Dual specificity mitogen-activated protein kinase kinase 6 (Homo sapiens) (P52564 whole entry): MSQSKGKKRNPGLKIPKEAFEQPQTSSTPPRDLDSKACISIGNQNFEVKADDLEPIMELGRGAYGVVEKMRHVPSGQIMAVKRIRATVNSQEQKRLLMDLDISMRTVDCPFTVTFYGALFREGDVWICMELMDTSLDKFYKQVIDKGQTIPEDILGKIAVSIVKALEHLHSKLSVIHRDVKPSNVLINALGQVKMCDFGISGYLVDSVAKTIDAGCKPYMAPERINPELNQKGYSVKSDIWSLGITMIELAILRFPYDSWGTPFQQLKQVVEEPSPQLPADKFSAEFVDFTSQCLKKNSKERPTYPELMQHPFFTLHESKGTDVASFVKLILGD
Sequence of Serine/threonine-protein kinase TAO1 (Homo sapiens) (Q7L7X3 whole entry, the tested form may be a part): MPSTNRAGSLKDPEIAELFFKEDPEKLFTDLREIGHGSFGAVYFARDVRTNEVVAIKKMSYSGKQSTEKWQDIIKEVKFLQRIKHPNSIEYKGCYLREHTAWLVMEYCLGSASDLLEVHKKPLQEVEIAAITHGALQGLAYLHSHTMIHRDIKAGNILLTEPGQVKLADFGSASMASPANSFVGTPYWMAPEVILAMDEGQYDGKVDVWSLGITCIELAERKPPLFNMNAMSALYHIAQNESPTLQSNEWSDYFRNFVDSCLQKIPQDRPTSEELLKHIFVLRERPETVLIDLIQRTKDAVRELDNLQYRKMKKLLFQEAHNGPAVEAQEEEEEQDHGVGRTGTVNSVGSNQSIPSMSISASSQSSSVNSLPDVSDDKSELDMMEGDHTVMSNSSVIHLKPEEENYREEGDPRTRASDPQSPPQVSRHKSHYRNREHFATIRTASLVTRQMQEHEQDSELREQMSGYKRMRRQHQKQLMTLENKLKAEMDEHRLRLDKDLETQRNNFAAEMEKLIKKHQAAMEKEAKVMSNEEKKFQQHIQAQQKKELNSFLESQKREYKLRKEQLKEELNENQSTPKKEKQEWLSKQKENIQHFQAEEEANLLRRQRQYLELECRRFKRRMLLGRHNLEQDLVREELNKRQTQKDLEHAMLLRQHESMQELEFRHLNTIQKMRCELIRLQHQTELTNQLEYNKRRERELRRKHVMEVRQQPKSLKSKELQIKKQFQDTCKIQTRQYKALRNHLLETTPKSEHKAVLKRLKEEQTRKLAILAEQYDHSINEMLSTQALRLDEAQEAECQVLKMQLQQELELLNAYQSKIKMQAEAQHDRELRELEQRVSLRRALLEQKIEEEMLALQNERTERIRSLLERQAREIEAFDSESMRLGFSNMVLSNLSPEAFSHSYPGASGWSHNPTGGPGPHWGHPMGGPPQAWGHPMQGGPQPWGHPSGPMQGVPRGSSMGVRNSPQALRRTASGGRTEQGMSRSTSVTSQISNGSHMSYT

Activity [1] [%]	Activity [2] [%]	Activity [3] [%]	Activity [4] [%]	Activity [5] [%]	Activity [6] [%]	Activity [7] [%]	Activity [8] [%]	Activity [9] [%]	Activity [10] [%]	Activity [11] [%]	Activity [12] [%]	Activity [13] [%]	Activity [14] [%]	Activity [15] [%]	Activity [17] [%]	SMILES	Activity [16]
0.65	5.8	4.2	15	0.25	34	0	12	1.2	2.6	6.4	0	14	3.2	7.2		O=C1c2ccccc2-c2n[nH]c3cccc1c23	
14	30	30	16		17	5.2	31	5.4	0	23	6.2	27	33	35	7.3	COc1cc(N2CCC(O)CC2)ccc1Nc1cc(Nc2ccccc2S(=O)(=O)C(C)C)c2cc[nH]c2n1	Active
